RGS4 inh – inhibitors of human RGS4. P49798. AID 463165. B-score at 10 µM. HEK293 M3R/RGS4 inducible, Fluo-4 calcium flux; stronger effect = higher value; triggered by carbachol at its EC20. actives 0.45% (n = 310,000);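 active = B-score, a plate-corrected calcium signal, over three deviations above library mean, with baseline fluorescence within five deviations of library mean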;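 also: RGS4 expression induced by doxycycline in cells with stable M3 receptor; B-score is computed from the integrated fluorescence ratio over baseline after carbachol; higher B-score means a larger calcium signal and so more RGS4 inhibition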
Target sequence (P49798 whole entry, looked up): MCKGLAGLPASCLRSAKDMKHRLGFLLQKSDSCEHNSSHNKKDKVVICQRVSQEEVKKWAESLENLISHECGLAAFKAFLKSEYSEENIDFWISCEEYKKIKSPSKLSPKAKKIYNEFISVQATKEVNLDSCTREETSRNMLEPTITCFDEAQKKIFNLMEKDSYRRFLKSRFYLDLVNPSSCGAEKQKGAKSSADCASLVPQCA
MrgX1 allo act – human MrgX1 positive allosteric modulation, primary screen. Q96LB2. actives 0.63% (n = 310,000). AID 588675. MrgX1-HEK293, Fluo-4 calcium flux, FDSS; stronger effect = higher value. B-score at 10 µM;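 active = plate-corrected calcium response at least 3 library SD above typical, normal starting fluorescence, not activating the receptor alone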;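 also: compound read alongside a low EC10 to EC30 dose of BAM8-22 agonist; peak minus trough fluorescence over baseline measured at the second addition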
Target sequence (Q96LB2 whole entry, looked up): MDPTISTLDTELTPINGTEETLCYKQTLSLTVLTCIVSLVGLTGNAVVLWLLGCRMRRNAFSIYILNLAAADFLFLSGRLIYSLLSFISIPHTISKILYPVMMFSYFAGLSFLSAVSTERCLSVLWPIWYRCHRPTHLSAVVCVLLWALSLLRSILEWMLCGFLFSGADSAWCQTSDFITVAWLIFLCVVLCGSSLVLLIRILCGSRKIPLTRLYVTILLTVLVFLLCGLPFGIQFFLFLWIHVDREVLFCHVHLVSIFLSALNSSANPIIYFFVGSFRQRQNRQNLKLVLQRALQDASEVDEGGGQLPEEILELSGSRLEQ
MrgX1 agonist – activates human MrgX1 receptor signaling; Q96LB2; MrgX1-HEK293 cells, Fluo-4 calcium fluorescence, agonist mode; stronger effect = higher value; B-score at 10 µM; actives 0.44% (n = 310,000); AID 588627;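 active = calcium response B-score plate-corrected fluorescence ratio at least 3 library SD, with starting fluorescence B-score inside 5 SD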
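Material: MrgX1-expressing HEK293 cells / Dosing: compound as first of three additions / Incubation: overnight seeding, then 1 h dark dye loading / Signal: Fluo-4 NW calcium fluorescence / Evaluation: B-scored fluorescence response ratio / Benchmarks: positive and negative control wells on each plate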
RGS4 pot – potentiators or activators of RGS4. actives 0.92% (n = 310,000). B-score at 10 µM. HEK293 M3R/inducible RGS4, carbachol calcium flux Fluo4; stronger effect = lower value;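 active = B-score of the integrated calcium signal more than 4 SD below the library mean, with starting fluorescence not abnormally high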;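 also: negative B-score means reduced calcium response which marks RGS4 activation or potentiation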
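System – HEK293 FlpIn-TREx cells, stable M3R, doxycycline-inducible RGS4 · Reagent – ECmax carbachol challenge · Times – compound preincubation 20 min at room temperature before agonist · Technique – Fluo4 fluorescence kinetic imaging of calcium · Measure – B score of integrated Fluo4 ratio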
MrgX1 antagonist – blocks BAM8-22 activation of human MrgX1 receptor. B-score at 10 µM. actives 1.3% (n = 310,000). MRGX1-HEK293 calcium flux, Fluo-4, BAM8-22 antagonism; stronger effect = lower value;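 active = calcium-response B-score plate-corrected more than 3 library SD below zero, starting fluorescence within 5 deviations, no agonist response on first addition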;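 also: peak minus trough fluorescence over baseline after final BAM8-22 challenge near maximal dose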
* = called active by the depositor; i = inactive; . = no result given. Sampled rows, rich in hits. Any-hit rate of the full collection: about 3.5%.

SMILES	RGS4 inh	MrgX1 allo act	MrgX1 agonist	RGS4 pot	MrgX1 antagonist
CCCCn1c(N)c(N(CCC(C)C)C(=O)c2ccc3c(c2)OCO3)c(=O)[nH]c1=O	i	i	i	i	-5.7*
COc1ccccc1CN(C)C(=O)c1cc(-c2cccs2)nc2ccccc12	i	i	i	-8.6*	i
CCOC(=O)C1CCN(C(=O)c2cc(COc3ccc(F)cc3F)on2)CC1	i	i	i	i	i
CCC(C)NC(=O)C1c2ccccc2C(=O)N1Cc1ccccc1OC (centres undefined)	i	i	i	i	i
COc1cc(C(=O)Nc2nnc(C(F)(F)F)s2)c([N+](=O)[O-])cc1OC	i	i	i	i	-6.4*
COc1ccc(-c2n[nH]c(C)c2-c2ccc(Cl)cc2)c(O)c1	i	i	i	i	i
COc1ccc(/C=c2\sc3nc(=O)c(C)nn3c2=O)c(OC)c1	i	i	27*	i	i
CC[n+]1c(/C=C/Nc2ccccc2)sc2ccccc21	i	i	i	i	i
COCCN1C(=O)c2cc(C(=O)Nc3ccc(OC)c(OC)c3)ccc2C1Nc1ccc(OC)c(OC)c1 (centres undefined)	i	i	i	i	i
COCCn1c(Cc2ccccc2)nnc1SCC(=O)Nc1oc(C)c2c(C)n[nH]c(=O)c12	i	i	i	i	i
N#C/C(=C\c1ccccc1)C(=O)N(c1ccccn1)C1CCCCC1	i	i	33*	i	i
NCC/C=C1/c2ccccc2CSc2ccccc21	i	i	i	-7*	i
O=C(c1cc(-c2ccc(Cl)cc2Cl)on1)N1CCCC1	i	i	i	i	i
CC(NC(=O)Cn1cc(C(F)(F)F)ccc1=O)c1ccc(F)cc1 (centres undefined)	i	6.9*	i	i	i
O=C1CCC([N+](=O)[O-])C(c2cc3c(cc2Cl)OCO3)N1 (centres undefined)	i	i	i	i	-4.5*
COc1ccc(CNC(=O)COc2cccnc2[N+](=O)[O-])cc1OC	i	6.9*	i	i	i
CCc1ccc(C(=O)N/N=C/c2ccncc2)s1	i	i	i	i	i
COc1ccc(C(=O)NCC2(c3ccccc3)CCCC2)c(OC)c1	i	10*	i	i	-10*
CC(C)[C@H](NC(=O)[C@H]1N2C(=O)c3ccccc3C2SC1(C)C)C(=O)NCc1ccco1 (some centres undefined)	i	i	i	i	i
Cc1ccn(CCNC(=O)C2CCC(=O)N(CCc3ccc(Cl)cc3)C2)n1 (centres undefined)	i	i	i	i	i
Cc1cc2nccc(-c3ccc(OCCCF)cc3)n2n1	i	i	i	i	i
CN1C(=O)/C(=C/c2ccccc2OCc2cccc(F)c2)N(C)C1=S	i	i	i	-9.9*	i
COc1cc(/C=N/OCC(=O)Nc2ccc(OC(F)F)cc2)ccc1OCc1ccccc1	i	i	i	-7*	i
CCOC(=O)c1cc(-c2ccc(OC)cc2OC)nn1-c1ccc(C(=O)O)cc1	i	i	i	i	i
O=C(O)CCC(=O)NNC(=O)COc1cccc(Cl)c1	i	i	i	i	i
SMILES	RGS4 inh	MrgX1 allo act	MrgX1 agonist	RGS4 pot	MrgX1 antagonist
C=CCN1C(=O)/C(=C/c2ccc(O)c(OC)c2)S/C1=N/c1nccs1	i	9*	i	i	i
Cc1nc(Nc2ccccc2)sc1C(=O)Nc1ccccc1	i	i	i	i	i
CCNC(=S)NNC(=O)c1cccnc1	i	i	i	i	-5.3*
Cc1ccc2cc(C=O)c(Cl)nc2c1	i	7.3*	i	i	i
CCCCCCc1cc2cc(C(N)=O)c(=N)oc2cc1O	i	i	i	-8.1*	i
Cc1ccc(-c2cnn3c(N4CCOCC4)cc(C)nc23)cc1	i	i	i	i	i
COc1ccc2nc(NC(=O)C(NS(=O)(=O)c3cccc4nsnc34)C(C)C)sc2c1 (centres undefined)	.	i	i	.	i
COc1ccccc1NC1=C(Cl)C(=O)N(C2CCCCC2)C1=O	i	7.6*	i	i	i
CCc1ccc2oc(-c3ccc(OC)cc3)cc(=Nc3c(C)n(C)n(-c4ccccc4)c3=O)c2c1	i	i	i	-7.4*	i
C[C@H](NC(=O)c1nc[nH]c1C(=O)NC1CCN(C(=O)OC(C)(C)C)CC1)C(=O)OCc1ccccc1	i	i	i	i	i
CCCN(CC(=O)Nc1ccccc1C)C(=O)c1ccc(C)c(S(=O)(=O)N2CCCCC2)c1	i	i	i	i	-5.4*
CC1CN(C(=O)COC(=O)c2cc(Cl)ccc2[N+](=O)[O-])CC(C)O1 (centres undefined)	i	i	i	i	-4.8*
Cc1c(Cl)cccc1NC(=O)CSc1nncn1-c1ccccn1	i	i	i	i	i
COc1ccc(S(=O)(=O)NCC2CCCO2)cc1NC(=O)c1ccccc1F (centres undefined)	i	i	i	i	i
COC(=O)C1=CN(C2CC2)C=C(C(=O)OC)C1c1ccc(C(F)(F)F)cc1	i	i	i	i	-6.6*
CCCCc1cc(=O)oc2cc(OCC(=O)NCc3ccccn3)c(Cl)cc12	i	i	i	i	i
O=Nc1c(-c2ccccc2)cc2ccccn12	i	i	i	i	i
COc1ccc(-n2c(SCCNCCO)nc3sc4c(c3c2=O)CCCC4)cc1	i	i	i	i	i
Cc1ccc(S(=O)(=O)N(CC(=O)Nc2cccc(N(C)S(C)(=O)=O)c2)c2ccc(Cl)c(Cl)c2)cc1	i	i	i	-11*	i
CCCOc1ccccc1Nc1nnc(C)c(=O)[nH]1	i	i	i	i	i
NNC(=O)c1oc2nc(-c3cccs3)cc(-c3ccco3)c2c1N	i	i	i	-9.7*	i
Cc1noc(C)c1COc1ccc(C(=O)Nc2cccnc2)cc1	i	.	.	-7.4*	.
CCOC(=O)C1=C(O)c2ccccc2C(=O)/C1=C\c1ccc(C)cc1	.	i	28*	.	i
CCN(CC)c1ccc(/C=C(\C#N)C(N)=S)cc1	i	i	i	i	i
Cc1ccc(/C=N/NC(=O)NC2CCCCC2)o1	i	i	i	i	i
COc1cccc(CN(C)C(=O)c2cc(-c3ccc(F)cc3)nc3ccccc23)c1	i	i	i	-8.1*	-15*

Compound activity (PubChem BioAssay)
